This note sets out measurements from ChEMBL document CHEMBL2424598, “Identification and optimization of pteridinone Toll-like receptor 7 (TLR7) agonists for the oral treatment of viral hepatitis” (J Med Chem, 2013).

For data set [1], the system named is Cynomolgus monkey. The data set is described as follows: Agonist activity at […] in cynomolgus monkey assessed as increase of serum IFNalpha level at 2 mg/kg, po after 1 to 24 hrs by ELISA. Type of data set: functional, Macaca fascicularis. In outline: (§1)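 Healthy male cynomolgus monkeys, n = 3 per group, dosed either by 30 min iv infusion or orally. Serum was sampled predose and at 1, 2, 4, 8, 12 and 24 h postdose. IFN-α was measured by species-specific ELISA (limit of detection 130 pg/mL) and reported as mean peak serum level ± SD.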

Data set [2] in a line: Half life in mouse liver microsomes. The data set is classed as ADME, Microsome.
A short description of data set [3]: Cmax in cynomolgus monkey at 0.3 mg/kg, po. Type of data set: ADME, organism-based, Macaca fascicularis. Also noted: dose 0.3 mg/kg, route oral. As to conditions: in vivo. In outline:
(§2)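 Male cynomolgus monkeys, n = 3 per group, received a 30 min iv infusion or an oral dose. Compound was measured in serum (limit of quantitation 0.04 ng/mL), and Cmax is reported as the group mean.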

Data set [4] deals with Cynomolgus monkey. Description: Agonist activity at […] in cynomolgus monkey assessed as increase of serum IFNalpha level at 0.3 mg/kg, po after 1 to 24 hrs by ELISA. The data set is classed as functional, Macaca fascicularis. In outline:
as §1
For orientation: ELISA stands for enzyme-linked immunosorbent assay.

Data set [5] can be described thus: Volume of distribution at steady state in cynomolgus monkey at 0.1 mg/kg, iv and 0.3 mg/kg, po. Type of data set: ADME, organism-based, Macaca fascicularis. As to conditions: in vivo, read-out: Vdss. In outline: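 Healthy male cynomolgus monkeys, n = 3, received a 30 min iv infusion at 0.1 mg/kg or an oral dose at 0.3 mg/kg. The oral formulation was water at pH 3.1 (HCl). Plasma PK parameters (CL, Vss, F) are reported as mean ± SD.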

Data set [6] deals with Cynomolgus monkey. The data set is described as follows: Agonist activity at […] in cynomolgus monkey assessed as increase of serum TNFalpha level at 0.3 to 1 mg/kg after 1 to 24 hrs by ELISA. As to conditions: Macaca fascicularis.
Data set [7] in a line: Half life in human liver microsomes. The data set is classed as ADME, Microsome.
Data set [8] has as its system Cynomolgus monkey. Description: Agonist activity at […] in cynomolgus monkey assessed as increase of serum IFNalpha level at 1 mg/kg, po after 1 to 24 hrs by ELISA. The data set is classed as functional, Macaca fascicularis. The gist of the method:
as §1

Data set [9] has as its system Cynomolgus monkey. Description: Agonist activity at […] in cynomolgus monkey assessed as increase of serum TNFalpha level at 2 mg/kg after 1 to 24 hrs by ELISA.
The species entered for a further data set is Homo sapiens. The data set is described as follows: Selectivity ratio of MEC for TLR8-mediated TNFalpha production in human PBMC to MEC for TLR7-mediated IFNalpha production in human PBMC. The gist of the method:
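Cryopreserved human PBMCs came from leukapheresis of a single healthy donor selected as a consistent responder. Cells were incubated with compound for 24 h over an eight-point concentration range, and cytokine release was measured. MEC is the lowest concentration giving cytokine levels at least 3-fold above untreated cultures, determined per cytokine.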

A short description of data set [10]: Half life in monkey liver microsomes. The data set is classed as ADME, Macaca mulatta, Microsome. As to conditions: rhesus monkey.
The nature of data set [11]: Cmax in cynomolgus monkey at 0.1 mg/kg, iv. Type of data set: ADME, organism-based, Macaca fascicularis. Also noted: dose 0.1 mg/kg, route intravenous. As to conditions: in vivo. In outline: as §2
Another data set concerns the target T1, Toll-like receptor 8 (Homo sapiens, UniProt Q9NR97).
T1 sequence (Q9NR97 whole entry): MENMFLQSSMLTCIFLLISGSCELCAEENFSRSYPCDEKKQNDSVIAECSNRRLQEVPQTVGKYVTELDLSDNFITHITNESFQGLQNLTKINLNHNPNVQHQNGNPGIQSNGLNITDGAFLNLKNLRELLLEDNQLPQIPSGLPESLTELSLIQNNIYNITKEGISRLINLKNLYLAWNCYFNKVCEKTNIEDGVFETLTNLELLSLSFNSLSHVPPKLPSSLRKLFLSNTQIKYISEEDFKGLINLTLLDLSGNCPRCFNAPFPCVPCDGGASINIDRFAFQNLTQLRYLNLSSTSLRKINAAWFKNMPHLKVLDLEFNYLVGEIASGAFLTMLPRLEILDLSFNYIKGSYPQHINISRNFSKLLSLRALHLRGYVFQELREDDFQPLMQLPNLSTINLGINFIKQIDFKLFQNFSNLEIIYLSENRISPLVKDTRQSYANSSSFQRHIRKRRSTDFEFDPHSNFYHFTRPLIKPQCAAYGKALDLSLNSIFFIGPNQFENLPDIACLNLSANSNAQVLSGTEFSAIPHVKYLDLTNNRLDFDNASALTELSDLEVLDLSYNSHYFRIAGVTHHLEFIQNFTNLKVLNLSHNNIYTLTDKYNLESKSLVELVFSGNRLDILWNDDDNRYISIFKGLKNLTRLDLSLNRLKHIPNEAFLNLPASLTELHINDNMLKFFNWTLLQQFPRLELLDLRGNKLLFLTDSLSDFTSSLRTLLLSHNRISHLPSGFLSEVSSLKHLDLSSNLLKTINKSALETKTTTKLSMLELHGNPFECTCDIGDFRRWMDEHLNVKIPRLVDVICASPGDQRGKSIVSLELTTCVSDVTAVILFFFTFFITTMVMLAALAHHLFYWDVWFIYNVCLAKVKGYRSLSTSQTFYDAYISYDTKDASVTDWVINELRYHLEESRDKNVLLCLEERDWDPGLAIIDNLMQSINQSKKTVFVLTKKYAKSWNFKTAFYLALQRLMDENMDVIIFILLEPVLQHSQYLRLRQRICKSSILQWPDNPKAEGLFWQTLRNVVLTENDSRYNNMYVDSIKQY
The data set is described as follows: Agonist activity at human TLR8 expressed in HEK293 cells by reporter based assay. The data set is classed as cell-based. In outline:
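HEK293 reporter cell lines, each expressing a single human TLR, with compound titrated up to 100 μM. EC50 taken for TLR7 and TLR8 activation.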

A short description of data set [12]: Half life in dog liver microsomes. Type of data set: ADME, Canis lupus familiaris, Microsome. (In general: Liver microsomes are vesicles of endoplasmic reticulum, rich in cytochrome P450 enzymes.)
The nature of data set [13]: Cmax in cynomolgus monkey at 1 mg/kg, po. Also noted: dose 1 mg/kg, route oral. The following applies: in vivo. Type of data set: ADME, organism-based, Macaca fascicularis. The gist of the method: as §2
For data set [14], the target named is T2, Toll-like receptor 8 (Homo sapiens) (UniProt Q9NR97).
T2 sequence (whole entry): T1 sequence (Q9NR97 whole entry)
The data set is described as follows: Agonist activity at TLR8-mediated TNFalpha production in human PBMC assessed as minimum concentration of compound necessary to generate >3 fold of cytokine levels relative to control. In outline: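 Cryopreserved human PBMCs from leukapheresis of one healthy donor, chosen as a consistent responder to TLR7 stimulation; 24 h incubation with compound over an eight-point concentration range. TNF-α read from dose-response curves. MEC is the lowest concentration giving cytokine levels at least 3-fold above untreated control cultures.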

For data set [15], the system named is Cynomolgus monkey. The data set is described as follows: Agonist activity at […] in cynomolgus monkey assessed as increase of serum IFNalpha level at 0.1 mg/kg, po after 1 to 24 hrs by ELISA. Type of data set: functional, Macaca fascicularis. The gist of the method: as §1
Data set [16] can be described thus: Cmax in cynomolgus monkey at 2 mg/kg, po. Type of data set: ADME, organism-based, Macaca fascicularis. Also noted: dose 2 mg/kg, route oral. As to conditions: in vivo. The gist of the method:
as §2

The test system of data set [17] is Cynomolgus monkey. The data set is described as follows: Agonist activity at […] in cynomolgus monkey assessed as increase of serum IFNalpha level at 0.1 mg/kg, iv after 1 to 24 hrs by ELISA. Type of data set: functional, Macaca fascicularis. In outline: as §1

Active and inactive are the calls of the source. The rule behind the calls is not given here.

The term half-life denotes how long it takes for the measured level to halve. In general, Cmax refers to the maximum level reached in the sampled fluid or tissue. What is called EC50 is the concentration that produces a half-maximal response.

Turning to `CCCCOc1nc(N)c2c(n1)N(Cc1cccc(CN3CCCC3)c1)CC(=O)N2` [VESATOLIMOD], the Activity was 119000 pg/mL with Cynomolgus monkey [1]; 763 pg/mL in the data set with Cynomolgus monkey [4]; 22367 pg/mL in the data set with Cynomolgus monkey [8]; 578 pg/mL with Cynomolgus monkey [9]; 140 pg/mL in the data set on Cynomolgus monkey [15]; 1840 pg/mL in the data set on Cynomolgus monkey [17]. The half-life in data set [2] was found to be 4.9 min; in data set [7], 30.5 min; in data set [10], 5.9 min; in data set [12], 58.6 min. Moreover, the Cmax in data set [3] amounted to 4.6 ng/mL; in [11], 128 ng/mL; in data set [13], 20.7 ng/mL; in data set [16], 66.4 ng/mL. The Vd in data set [5] was determined as 4.1 L/kg. Also, the result in the data set on Cynomolgus monkey [6] was inactive. The Ratio in the data set listed under Homo sapiens came out at 100. The compound also came in with a concentration giving a half-maximal response (EC50) at Toll-like receptor 8 of 9 µM. The MEC in data set [14] is 3.65 µM.
